Published values of several laboratories.
Protocols differ between the studies behind these lines.
Target: MAP/microtubule affinity-regulating kinase 4 (MARK4, Homo sapiens, UniProt Q96L34)
Residues used in one study (Q96L34 1-752): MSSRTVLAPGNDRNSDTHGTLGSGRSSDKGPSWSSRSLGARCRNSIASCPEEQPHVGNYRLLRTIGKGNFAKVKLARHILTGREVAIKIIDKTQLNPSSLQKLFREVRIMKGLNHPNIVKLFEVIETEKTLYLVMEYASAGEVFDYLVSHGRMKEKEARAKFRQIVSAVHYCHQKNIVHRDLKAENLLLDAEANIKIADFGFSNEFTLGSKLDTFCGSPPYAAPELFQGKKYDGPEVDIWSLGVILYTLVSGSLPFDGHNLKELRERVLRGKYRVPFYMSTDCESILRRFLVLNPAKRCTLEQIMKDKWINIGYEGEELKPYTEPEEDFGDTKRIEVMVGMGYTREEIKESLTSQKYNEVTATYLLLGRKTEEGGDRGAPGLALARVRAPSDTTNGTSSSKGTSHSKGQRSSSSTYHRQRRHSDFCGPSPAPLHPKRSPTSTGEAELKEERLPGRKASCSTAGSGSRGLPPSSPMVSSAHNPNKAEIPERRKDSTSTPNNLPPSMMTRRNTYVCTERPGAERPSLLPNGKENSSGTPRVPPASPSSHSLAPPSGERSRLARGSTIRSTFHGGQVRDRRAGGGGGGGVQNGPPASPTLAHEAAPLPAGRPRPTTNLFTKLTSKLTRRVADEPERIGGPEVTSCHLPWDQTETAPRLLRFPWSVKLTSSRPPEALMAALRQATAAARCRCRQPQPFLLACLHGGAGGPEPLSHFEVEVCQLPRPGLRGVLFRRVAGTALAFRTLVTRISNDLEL

SMILES	effect on	action	technique	tested at	quantity	result
O=C(Nc1cnn(-c2csc(C(=O)NC3COC3)c2)c1)Nc1ccccc1Cl	enzyme activity	inhibitor		5 µM	remaining activity	108%
Cc1nn(CC(F)(F)F)cc1Nc1ncc(Br)c(NCCCNC(=O)C2CCC2)n1	enzyme activity	inhibitor	radiometric	1 µM	remaining activity	27%
FC(F)(F)Oc1cccc(-c2cnc3ccc(-c4ccncc4)nn23)c1	enzyme activity	inhibitor	radiometric	1 µM	activity vs control	91%
Nc1ncnc2occ(-c3ccc(NC(=O)Nc4cc(C(F)(F)F)ccc4F)cc3)c12	cell-free assay	inhibitor		20 µM	remaining signal	51%
CCCOc1ccc([C@@H]2[C@@H](C(=O)O)[C@H](c3ccc4c(c3)OCO4)CN2CC(=O)Nc2c(CC)cccc2CC)cc1	cell-free assay		competition with immobilised ligand	1 µM	remaining binding	100%
O=C(NCCCNc1ccnc(Nc2cccc(NC(=O)N3CCCC3)c2)n1)C1CCC1	enzyme activity	inhibitor	radiometric	1 µM	remaining activity	85%
NS(=O)(=O)c1cc(NC(=O)Cc2ccccc2)ccc1Oc1cccc(Cl)c1	cell-free assay		competition with immobilised ligand	1 µM	remaining binding	100%
c1cc(CN2CCOCC2)cc(Nc2ncc(C3CC3)c(NCCc3c[nH]cn3)n2)c1	enzyme activity	inhibitor	radiometric	1 µM	remaining activity	4%
N[C@@H]1CCN(c2nccc(-c3cnn4ncccc34)n2)C1	binding			1 µM	remaining binding	100%
CS(=O)(=O)NCC[C@H](NC(=O)c1cncc2c1cnn2-c1ccc(F)cc1)c1ccnc(S(C)(=O)=O)c1	cell-free assay		competition with immobilised ligand	1 µM	remaining binding	78%
Cc1nn(CC(F)(F)F)cc1Nc1ncc(C2CC2)c(NCCCNC(=O)C2CCC2)n1	enzyme activity	inhibitor	radiometric	1 µM	remaining activity	100%
CCCS(=O)(=O)Nc1ccc(F)c(C(=O)c2c[nH]c3ncc(-c4ccc(Cl)cc4)cc23)c1F	enzyme activity	inhibitor		1 µM	inhibition	< 20%
CCS(=O)(=O)c1cc2cc(C[C@@](O)(CC(C)(C)c3ccc(F)cc3C(N)=O)C(F)(F)F)[nH]c2cn1	cell-free assay		competition with immobilised ligand	1 µM	remaining binding	100%
Cc1nn(CC(F)(F)F)cc1Nc1nccc(NCCc2cnc[nH]2)n1	enzyme activity	inhibitor	radiometric	1 µM	remaining activity	99%
O=C1NC(=O)c2cc(Nc3ccc(F)cc3)c(Nc3ccc(F)cc3)cc21	cell-free assay			0.5 µM	remaining signal	98.2%
COc1ccc2c(c1)O[C@@H](c1ccc(OC)c(OC)c1)C[C@H]2NC(=O)C1(c2ccc3c(c2)OC(F)(F)O3)CC1	cell-free assay		competition with immobilised ligand	1 µM	remaining binding	92%
c1cc(CN2CCOCC2)cc(Nc2nccc(NCCc3cnc[nH]3)n2)c1	enzyme activity	inhibitor	radiometric	1 µM	remaining activity	68%
CCOc1cc(-c2nncn2C)ccc1Nc1ncc2cc(C)nc(NCC(C)(C)C)c2n1	enzyme activity	inhibitor	FRET	1 µM	inhibition	< 15%
COc1cc2ncnc(Nc3ccc(Oc4ccccc4)c(C)c3C)c2cc1OC	enzyme activity	inhibitor		1 µM	inhibition	-1%
C[C@@H](c1cccc(C#N)c1)n1cc(Cl)cc(C(N)=O)c1=N	cell-free assay		competition with immobilised ligand	1 µM	remaining binding	100%
O=C1Nc2ccc(Cl)cc2C1=Cc1cc(Cl)c(O)c(Cl)c1	cell-free assay			0.5 µM	remaining signal	78.4%
O=C(N[C@H]1CCCCC/C=C\C2C[C@@]2(C(=O)O)NC(=O)[C@@H]2C[C@@H](Oc3ccncc3)CN2C1=O)OC1CCCC1 (stereo partly shown)	binding		competition with immobilised ligand	1 µM	remaining binding	100%
NS(=O)(=O)c1ccc(CNc2nc(Nc3cccc(CN4CCOCC4)c3)ncc2C2CC2)cc1	enzyme activity	inhibitor	radiometric	1 µM	remaining activity	98%
O=C(O)[C@H]1[C@H](Cn2nnc3ccccc3c2=O)CC[C@@H]1C(=O)c1ccc(OCCC2CCOCC2)cc1	cell-free assay		competition with immobilised ligand	1 µM	remaining binding	96%
COc1cc2ncnc(Nc3ccc(F)c(Cl)c3)c2cc1OCCCN1CCOCC1	cell-free assay			0.5 µM	remaining signal	94.2%
